Fibroblast inh = blocks proliferation of human lung fibroblasts | LL 47 human lung fibroblast viability, ATP luminescence; active compounds read low | viability, % at 10 µM | hit rate 1.1% among 85,000;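 active = viability at or below 50% in the single dose screen; inactive = viability above 50%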;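 also: compound exposure lasted 72 h before the ATP readout; 100% = median luminescence of untreated cell-only wells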
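Test system: LL 47 human lung fibroblasts / Incubation: 72 h compound exposure at 37 °C after overnight plating / Technique: luminescent ATP detection, CellTiter-Glo / Compound dosing: 0.1% DMSO in all compound wells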
HCT116 bCat-KO = beta-catenin-lacking colon tumor cell growth suppression; HCT116 beta-catenin knockout viability, CellTiter-Glo, 60 h; active compounds read low; hit rate 1.5% among 140,000; AID 818; viability, % at 10 µM;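 active = viability at or under a set limit, the compound median less 4 SD, cut at about 6% in these data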;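 also: 0% = Hyamine 1622 control at 20 µM and 100% = untreated cell control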
PTK2B oligo ant = antagonists of human Pyk2 oligomerization | z-score (the deposit names both 25 µM and 10 µM) | hit rate 0.83% among 99,000 | Q293 cells, Pyk2 FERM NanoBiT luminescence; active compounds read low | Q14289 | AID 1347419;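 active = Z-score of -3 or lower, scaled per plate to the spread of control and sample wells; inactive = z-score above -3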;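 also: negative z-score means lost luminescence so less FERM oligomerization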
Target sequence (Q14289 whole entry, looked up): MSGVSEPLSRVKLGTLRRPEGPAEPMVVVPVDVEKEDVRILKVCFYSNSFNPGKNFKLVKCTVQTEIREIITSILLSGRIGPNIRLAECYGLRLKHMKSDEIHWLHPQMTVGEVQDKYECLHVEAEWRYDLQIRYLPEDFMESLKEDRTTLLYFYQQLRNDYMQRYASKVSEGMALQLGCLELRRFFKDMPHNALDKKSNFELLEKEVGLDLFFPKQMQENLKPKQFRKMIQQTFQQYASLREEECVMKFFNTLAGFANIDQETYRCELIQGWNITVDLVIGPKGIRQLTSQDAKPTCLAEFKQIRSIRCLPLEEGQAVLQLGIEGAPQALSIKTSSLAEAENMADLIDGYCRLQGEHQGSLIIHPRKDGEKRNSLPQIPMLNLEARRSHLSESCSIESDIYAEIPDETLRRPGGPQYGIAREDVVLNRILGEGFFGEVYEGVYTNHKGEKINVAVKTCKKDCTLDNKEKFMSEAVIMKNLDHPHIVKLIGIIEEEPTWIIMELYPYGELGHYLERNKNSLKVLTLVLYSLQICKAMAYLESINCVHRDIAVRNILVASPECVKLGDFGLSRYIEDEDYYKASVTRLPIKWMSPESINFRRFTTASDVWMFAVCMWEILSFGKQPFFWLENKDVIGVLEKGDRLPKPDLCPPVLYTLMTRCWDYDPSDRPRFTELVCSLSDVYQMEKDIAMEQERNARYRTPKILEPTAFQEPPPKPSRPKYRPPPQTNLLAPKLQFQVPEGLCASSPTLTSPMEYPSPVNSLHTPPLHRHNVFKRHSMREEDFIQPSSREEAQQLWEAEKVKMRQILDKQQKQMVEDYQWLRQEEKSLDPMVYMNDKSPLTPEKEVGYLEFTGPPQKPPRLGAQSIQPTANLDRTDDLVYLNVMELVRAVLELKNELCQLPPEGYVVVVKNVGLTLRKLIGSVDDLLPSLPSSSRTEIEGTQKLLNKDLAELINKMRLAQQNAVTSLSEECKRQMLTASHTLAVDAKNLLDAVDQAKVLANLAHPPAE
H69AR inhibit = growth inhibitors of human H69AR lung tumor cells; H69AR lung tumor viability, ATP luminescence, 72 h; active compounds read low; viability, % at 10 µM; hit rate 6% among 85,000; AID 598;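 active = viability at or below 40%; inactive = viability above 40%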;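 also: multidrug resistant small cell line overexpressing MRP-1 efflux transporter; 100% = mean luminescence of untreated control wells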
HUVEC prolif 384 = blocks proliferation of human endothelial cells; HUVEC proliferation, CellTiter-Glo luminescence, 72 h; active compounds read low; hit rate 1.1% among 86,000; viability, % at 10 µM (by protocol); AID 648;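 active = viability at or below 30%; inactive = viability above 30%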;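 also: 100% = median luminescence of DMSO-only cell control wells on each plate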
HCT116 PTEN-null = PTEN-deleted cell growth suppression; HCT116 PTEN-null viability, CellTiter-Glo, 60 h; active compounds read low; viability, % at 10 µM; hit rate 1.2% among 140,000;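 active = viability at or below a set limit, 4 SD under the median of all tested compounds, cut at about 3.7% in these data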;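 also: PTEN knockout HCT116 line with beta catenin targeted HCT116 as companion control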
Starred values were filed as active, the others as inactive; x = not tested or not shown. The entries come from a sample that favours hits as a whole.

SMILES	Fibroblast inh	HCT116 bCat-KO	PTK2B oligo ant	H69AR inhibit	HUVEC prolif 384	HCT116 PTEN-null
CCNC(=O)NC(=O)C(C)OC(=O)C1CCN(S(=O)(=O)c2ccc(C)c(C)c2)CC1 (configuration not stated)	x	93	x	x	x	103
CC1(C)Cc2nc3oc4c(=O)n(CC(=O)Nc5ccccc5)cnc4c3cc2CO1	x	88	x	x	x	90
O=C(O)CCC(=O)CCC(=O)c1ccc(Cl)cc1	115	86	-0.81	74	101	86
CCCCn1nnnc1NCc1ccc(C)s1	105	82	0	86	104	89
O=C(CSc1ccc(C(F)(F)F)cc1[N+](=O)[O-])Nc1ccc2ccccc2c1	x	92	x	x	x	79
CC(C)(C)c1ccc(C(=O)CSc2n[nH]c(=O)[nH]c2=O)cc1	x	91	0.23	x	x	99
CCN1C(=O)/C(=C2/Sc3ccc(OC)cc3N2C)SC1=Nc1cccc(O)c1	80	72	-0.85	24*	95	73
Nc1c(Cl)ncnc1N/N=C/c1ccccn1	x	2.5*	x	x	x	3.4*
CCOc1ccc2nc(-c3ccccc3)nc(SCC(=O)Nc3ncc(C)s3)c2c1	x	86	-0.01	x	x	69
COc1ccccc1N1CCN(c2nc(-c3ccccc3)cc(C(F)(F)F)n2)CC1	104	76	0.35	93	116	78
CCC(C)Nc1c2c(nc3c(-c4ccccc4)c(C)nn13)CCC2 (configuration not stated)	97	83	-1.1	30*	94	80
CCCCN1C(=O)c2ccc(C(=O)NCCN3C(=O)S/C(=C\c4cccnc4)C3=O)cc2C1=O	x	100	x	x	x	105
CCCC(=O)c1c[nH]c(C(=O)NCCc2ccccn2)c1	x	93	-0.41	x	x	100
Cc1cc(OCCNCCO)cc(C)c1Cl	102	85	0.9	92	88	86
CCOC(=O)N1CCC(n2c(SCC(=O)NCCC3=CCCCC3)nc3ccccc3c2=O)CC1	88	45	-1.1	26*	74	49
Cc1ccc(OCC(=O)Nc2ccc(O)c(-c3nc4ccccc4o3)c2)cc1	54	86	1.9	13*	3.0*	71
CCn1c(CNC(=O)c2ccco2)nnc1SCC(=O)Nc1ccc(Br)cc1F	100	90	0.5	94	97	96
Cc1ccc2c(c1)SC1=NC(c3ccccc3)(C(F)(F)F)NC(=O)N12 (configuration not stated)	103	85	x	94	87	81
O=C(CSCC(=O)NC1CC1)Nc1ccc2ccccc2c1	95	90	-0.07	91	90	94
COc1ccc(OCC(O)Cn2c(=N)n(CCN3CCCCC3)c3ccccc32)cc1 (configuration not stated)	63	26	0.67	95	40	26
COc1ccc(C)cc1NC(=O)CN1C(=O)c2cccc3cccc1c23	55	76	-0.75	28*	47	62
C=CC[N+](C)(C)C/C(Cl)=C(\Cl)c1ccccc1	105	92	0.25	93	106	92
Cc1ccc(Nc2nc(N)nc(CN3CCC(C)CC3)n2)c(C)c1	94	93	-0.3	33*	86	86
CC(=O)c1ccccc1Oc1nc(CN2CCOCC2)nc2scc(-c3cccs3)c12	x	61	-0.22	30*	75	57
Cc1noc(C)c1CSc1ncnc2ccccc12	96	66	-0.23	86	93	70
SMILES	Fibroblast inh	HCT116 bCat-KO	PTK2B oligo ant	H69AR inhibit	HUVEC prolif 384	HCT116 PTEN-null
O=C(Oc1ccccc1/C=C\C(=O)c1cc2ccccc2o1)c1cccc(F)c1	x	5.9*	x	x	x	1.3*
CCOc1ccc(C2=C(C=Nc3c(C)n(C)n(-c4ccccc4)c3=O)C(c3ccc(F)cc3)c3ccccc3O2)cc1 (configuration not stated)	x	88	-0.87	x	x	84
Cn1c(=N)n(CC(O)c2cccc3ccccc23)c2ccccc21 (configuration not stated)	84	29	1.4	26*	88	32
O=C(/C=C/c1ccccc1)c1ccccn1	x	5.7*	0.1	x	x	4
CCNc1ccc(C(=O)OCC)cc1NC(=O)c1cccc(N(C)C)c1	51	17	-0.47	22*	50	16
NC(=O)[C@@H]1CCCNc2c(I)cc([N+](=O)[O-])cc2C(=O)N[C@@H](CO)C(=O)NCC(=O)N1	x	89	x	x	x	93
O=C(Nc1cccnc1)c1cccnc1	95	97	1.5	45	99	94
Cc1[nH]n2c(=O)cc(C(C)C)nc2c1-c1ccccc1	66	67	-0.18	14*	58	74
C(=C\c1ccccc1)/CSc1nnc(-c2cnccn2)n1Cc1ccco1	87	61	1.1	29*	62	67
COc1ccc(NC(=O)Nc2cccc([N+](=O)[O-])c2)cc1Cl	x	5.0*	x	x	x	4
CCOc1cc(/C=C2\SC(=S)N(Nc3ccccc3)C2=O)ccc1O	x	76	-3.6*	x	x	88
O=c1c2cnn(-c3ccccc3)c2ncn1Cc1ccco1	103	92	0.07	98	99	95
Cc1ccccc1C1CC(c2ccccc2OC(F)F)Nc2ncnn21 (configuration not stated)	94	97	-0.24	0.6*	98	87
COc1ccc(-c2cc(-c3ccccc3O)[nH]n2)cc1	77	43	-1	13*	71	47
CCN(CC)c1ccc(/C=c2\sc3nnc(-c4ccccc4Cl)n3c2=O)cc1	97	91	-1.7	97	94	90
c1ccc(Cn2c(CNc3nc4ccccc4n3CCN3CCCCC3)nc3ccccc32)cc1	64	35	0.25	9.6*	15*	33
COc1cc(/C=C(\C#N)C(=O)NC2CCCCC2C)ccc1OS(=O)(=O)c1ccc(C)cc1 (configuration not stated)	x	0.8*	x	x	x	1.0*
CN(C)c1ccc(-c2nnn(CC(=O)N3c4ccccc4CCc4ccccc43)n2)cc1	99	79	0.39	39*	94	87
O=C(c1ccc(Cn2c(=O)[nH]c3ccccc3c2=O)cc1)N1CCN(c2ccc(Cl)cc2)CC1	111	16	-0.38	36*	68	15
CC(C)(C)C(=O)[C@@H]1[C@@H]2C(=O)N(Cc3ccccc3)C(=O)[C@@H]2[C@H]2c3ccccc3C=CN12	101	89	x	34*	105	91
CN(C)c1ccc(-c2nn3c(-c4ccc(Cl)cc4Cl)nnc3s2)cc1	85	34	x	14*	45	35
CCN(CC)S(=O)(=O)c1cccc2c(N(C)C)cccc12	x	80	-1.4	x	x	83
COc1ccc2cc(C(=O)NCc3ccco3)c(=Nc3ccc(C(=O)O)cc3)oc2c1	93	78	-1.7	21*	79	81
CC(Sc1nnc(-c2cccs2)n1-c1ccccc1)C(=O)NCc1ccc2c(c1)OCO2 (configuration not stated)	103	95	-1.8	39*	102	94
N#CCCn1cc(/C=N/O)c(-c2ccc(-c3ccccc3)cc2)n1	74	47	-4.1*	32*	56	39
